Reference: ChEMBL document CHEMBL3593160, “Orally active ghrelin receptor inverse agonists and their actions on a rat obesity model” (Bioorg Med Chem, 2015)
Active and inactive are the calls of the source. The rule behind the calls is not given here.

Experiments:
[1] = biological target: Growth hormone secretagogue receptor type 1 (Rattus norvegicus) (UniProt O08725); test: Antagonist activity at rat ghrelin receptor expressed in CHO cells assessed as blocking of human ghrelin-induced response by FLIPR based intracellular Ca2+ mobilization assay relative to control; format: functional, cell-based
Growth hormone secretagogue receptor type 1 (Rattus norvegicus), sequence (O08725 whole entry): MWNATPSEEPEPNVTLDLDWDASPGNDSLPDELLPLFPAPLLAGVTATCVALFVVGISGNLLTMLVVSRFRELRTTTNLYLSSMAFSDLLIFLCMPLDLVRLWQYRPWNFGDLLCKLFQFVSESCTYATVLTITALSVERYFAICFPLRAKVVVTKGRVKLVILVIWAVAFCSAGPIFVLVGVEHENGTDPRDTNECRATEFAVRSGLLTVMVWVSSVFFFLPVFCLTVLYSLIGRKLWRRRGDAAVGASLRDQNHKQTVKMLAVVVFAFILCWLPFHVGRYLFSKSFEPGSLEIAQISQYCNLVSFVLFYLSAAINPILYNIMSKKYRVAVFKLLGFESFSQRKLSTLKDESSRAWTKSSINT
How it was run: (§1)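 CHO cells stably expressing rat ghrelinR, loaded with Calcium 3 dye for 2.5 h at room temperature in HBSS with 20 mM Hepes, 2.5 mM probenecid and 1 mg/mL BSA. Compound added, then 1 nM human ghrelin. Response taken as peak fluorescence minus basal.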

[2] = Total clearance in ICR mouse by LC/MS/MS method; format: ADME, organism-based; conditions: in vivo
[3] = biological target: T1, Growth hormone secretagogue receptor type 1 (Rattus norvegicus, UniProt O08725); test: Antagonist activity at rat ghrelin receptor expressed in CHO cells assessed as blocking of human ghrelin-induced response by FLIPR based intracellular Ca2+ mobilization assay; format: functional, cell-based; how it was run: as §1
T1 sequence (O08725 whole entry): as above

[4] = biological target: T1, Growth hormone secretagogue receptor type 1; test: Inverse agonist activity rat ghrelin receptor expressed in HEK293 cells by luciferase reporter gene assay; format: cell-based
How it was run: (§2)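 HEK293 cells transiently transfected (about 5 h, Lipofectamine 2000) with rat ghrelinR vector (10 ng) and pNFAT-Luc (100 ng) per well. Compounds added in RPMI1640 with 0.1% dialyzed FBS and incubated overnight at 37 °C. Constitutive NFAT-luciferase signal read by luminescence; viability checked by AlamarBlue.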

[5] = Oral bioavailability in ICR mouse by LC/MS/MS method; format: ADME, organism-based; conditions: in vivo
[6] = biological target: Growth hormone secretagogue receptor type 1 (Rattus norvegicus) (UniProt O08725); test: Inverse agonist activity rat ghrelin receptor expressed in HEK293 cells by luciferase reporter gene assay relative to control; format: cell-based; how it was run: as §2
[7] = biological target: T1, Growth hormone secretagogue receptor type 1; test: Displacement of [125I]human ghrelin from rat ghrelin receptor expressed in CHO cell membranes incubated for 30 mins by scintillation counting method
How it was run: (§3)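 Membranes from CHO cells stably expressing rat or human ghrelinR (3.34 µg protein) incubated with 0.04 nM [125I]human ghrelin and varied compound concentrations for 30 min at room temperature. Buffer: 50 mM Hepes pH 7.5, 1 mM CaCl2, 5 mM MgCl2, 75 mM NaCl, 0.5% BSA. Membranes filtered and washed; bound radioactivity counted by scintillation.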

[8] = biological target: T1, Growth hormone secretagogue receptor type 1; test: Antagonist activity at ghrelin receptor in Sprague-Dawley rat primary pituitary cells assessed as inhibition of ghrelin-induced growth hormone secretion incubated for 15 mins by ELISA method; format: cell-based, Pituitary gland cell
How it was run: (§4)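 SD rat (6–8 weeks, male) anterior pituitary cells dispersed with collagenase and papain and cultured 2 days. Cells preincubated 1.5 h in HBSS with 1% BSA, 0.25% glucose and 25 mM HEPES, then treated 15 min at 37 °C with 1 nM ghrelin present. GH in supernatant measured by ELISA. Inhibition = (C−E)/C×100.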

[9] = biological target: Growth hormone secretagogue receptor type 1 (Rattus norvegicus) (UniProt O08725); test: Antagonist activity at ghrelin receptor in Sprague-Dawley rat primary pituitary cells assessed as inhibition of ghrelin-induced growth hormone secretion incubated for 15 mins by ELISA method relative to control; format: cell-based; conditions: Pituitary gland cell; how it was run: as §4
[10] = biological target: Growth hormone secretagogue receptor type 1 (Homo sapiens, UniProt Q92847); test: Displacement of [125I]human ghrelin from human ghrelin receptor expressed in CHO cell membranes incubated for 30 mins by scintillation counting method; how it was run: as §3
Growth hormone secretagogue receptor type 1 (Homo sapiens, UniProt Q92847), sequence (Q92847 whole entry): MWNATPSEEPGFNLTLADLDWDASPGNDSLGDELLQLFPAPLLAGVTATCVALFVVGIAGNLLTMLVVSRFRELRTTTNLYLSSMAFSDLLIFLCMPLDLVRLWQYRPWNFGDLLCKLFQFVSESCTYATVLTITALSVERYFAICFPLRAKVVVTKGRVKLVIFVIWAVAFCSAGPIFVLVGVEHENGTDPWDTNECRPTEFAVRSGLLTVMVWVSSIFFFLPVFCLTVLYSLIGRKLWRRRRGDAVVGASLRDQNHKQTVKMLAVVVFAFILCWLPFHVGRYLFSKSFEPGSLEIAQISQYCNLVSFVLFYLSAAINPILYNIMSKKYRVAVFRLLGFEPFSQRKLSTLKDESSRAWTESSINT

Liver microsome = test: Metabolic stability in human liver microsomes assessed as metabolic rate at 1 uM incubated for 30 mins in presence of NADPH by LC/MS/MS method; format: ADME; conditions: 0.5 h
[11] = Plasma concentration in Sprague-Dawley rat model of high-fat diet-induced obesity at 30 mg/kg, po BID for 3 weeks; format: ADME, organism-based
How it was run: (§5)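 Male SD rats fed 60% fat diet for 10 weeks, habituated to oral vehicle dosing for 3 weeks. Compound given orally as a suspension in 0.5% hydroxypropyl cellulose at 9:30 am and 6:00 pm. Plasma levels measured on the first dosing day. AUC0-24 from these levels; mean plasma concentration = AUC0-24/24 h.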

[12] = Ratio of free plasma concentration in Sprague-Dawley rat model of high-fat diet-induced obesity at 10 mg/kg, po BID for 3 week to IC50 for displacement of [125I]human ghrelin from rat ghrelin receptor expressed in CHO cell membranes; format: organism-based; conditions: in vivo, 504 h
How it was run: (§6)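 Free concentration = total concentration × free fraction from human plasma protein binding by equilibrium dialysis. Plasma level is AUC0-24/24 h on day 1 of twice-daily oral dosing in HFD-obese SD rats. Brain level is plasma × B/P ratio from normal rats. Each is divided by the binding IC50.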

Rattus norvegicus [13] = test: Inhibition of total calorie intake in Sprague-Dawley rat model of high-fat diet-induced obesity at 10 mg/kg, po BID 3 weeks; format: functional, organism-based; conditions: in the assay text read “14 days” for “3 weeks”
How it was run: (§7)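 Male SD rats given a 60% fat diet for 10 weeks, habituated 3 weeks to oral vehicle, and randomized to vehicle, treatment or pair-fed groups. Oral dosing twice daily (9:30 am, 6:00 pm) as a 0.5% hydroxypropyl cellulose suspension. Body weight and daily food intake recorded before the morning dose. Pair-fed rats got the previous day's treated-group mean intake plus vehicle.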

[14] = Protein binding in human plasma at 10 uM incubated for 4 hrs by equilibrium dialysis; format: ADME, cell-free; conditions: read-out: PPB
How it was run: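 10 µM compound in human plasma dialysed against DPBS pH 7.4 for 4 h at 37 °C by rapid equilibrium dialysis. Plasma and buffer fractions acetonitrile-extracted and quantified by LC/MS/MS.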

[15] = Ratio of free drug concentration in brain of Sprague-Dawley rat model of high-fat diet-induced obesity at 10 mg/kg, po BID for 3 week to IC50 for displacement of [125I]human ghrelin from rat ghrelin receptor expressed in CHO cell membranes; format: organism-based; conditions: in vivo, 504 h; how it was run: as §6
Rattus norvegicus [16] = test: Oral bioavailability in Sprague-Dawley rat at 10 mg/kg by LC/MS/MS method; format: ADME, organism-based; conditions: in vivo
How it was run: (§8)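 Non-fasted SD rats (n = 3/group) dosed 10 mg/kg orally or 1 mg/kg iv in 5% DMSO/10% HPCD in saline. Heparinized plasma sampled 0.08 (iv only) to 24 h. Parameters by noncompartmental analysis.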

[17] = Ratio of drug concentration in brain of Sprague-Dawley rat model of high-fat diet-induced obesity at 30 mg/kg, po BID for 3 week to IC50 for displacement of [125I]human ghrelin from rat ghrelin receptor expressed in CHO cell membranes; format: organism-based; conditions: in vivo, 504 h
How it was run: (§9)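 Brain level estimated as mean plasma concentration (AUC0-24/24 h, day 1 of twice-daily oral dosing in HFD-obese SD rats) multiplied by the B/P ratio from normal rats. The ratio divides this by the binding IC50.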

Rattus norvegicus [18] = test: Inhibition of total calorie intake in Sprague-Dawley rat model of high-fat diet-induced obesity at 30 mg/kg, po BID 3 weeks; format: functional, organism-based; conditions: in the assay text read “14 days” for “3 weeks”; how it was run: as §7
[19] = Ratio of drug level in brain to plasma of Sprague-Dawley rat at 1 mg/kg, iv after 2 hrs by LC/MS/MS method; format: ADME, organism-based; conditions: read-out: BPR
[20] = Ratio of free plasma concentration in Sprague-Dawley rat model of high-fat diet-induced obesity at 30 mg/kg, po BID for 3 week to IC50 for displacement of [125I]human ghrelin from rat ghrelin receptor expressed in CHO cell membranes; format: organism-based; conditions: in vivo, 504 h; how it was run: as §6
[21] = AUC (0 to 24 hrs) in Sprague-Dawley rat model of high-fat diet-induced obesity at 30 mg/kg, po BID for 3 weeks; format: ADME, organism-based; parameters: time < 24 hr, dose 30 mg/kg, route oral; conditions: in vivo; how it was run: as §5
[22] = Ratio of plasma concentration in Sprague-Dawley rat model of high-fat diet-induced obesity at 10 mg/kg, po BID for 3 week to IC50 for displacement of [125I]human ghrelin from rat ghrelin receptor expressed in CHO cell membranes; format: organism-based; conditions: in vivo, 504 h
How it was run: (§10)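 Mean plasma concentration (AUC0-24/24 h, day 1 of twice-daily oral dosing in HFD-obese SD rats) divided by the binding IC50.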

[23] = Ratio of plasma concentration in Sprague-Dawley rat model of high-fat diet-induced obesity at 30 mg/kg, po BID for 3 week to IC50 for displacement of [125I]human ghrelin from rat ghrelin receptor expressed in CHO cell membranes; format: organism-based; conditions: in vivo, 504 h; how it was run: as §10
[24] = Ratio of drug concentration in brain of Sprague-Dawley rat model of high-fat diet-induced obesity at 10 mg/kg, po BID for 3 week to IC50 for displacement of [125I]human ghrelin from rat ghrelin receptor expressed in CHO cell membranes; format: organism-based; conditions: in vivo, 504 h; how it was run: as §9
[25] = Plasma concentration in Sprague-Dawley rat model of high-fat diet-induced obesity at 10 mg/kg, po BID for 3 weeks; format: ADME, organism-based; how it was run: as §5
[26] = Drug concentration in brain of Sprague-Dawley rat model of high-fat diet-induced obesity at 30 mg/kg, po BID for 3 weeks; format: ADME, organism-based; conditions: read-out: Drug uptake; how it was run: as §9
[27] = Ratio of free drug concentration in brain of Sprague-Dawley rat model of high-fat diet-induced obesity at 30 mg/kg, po BID for 3 week to IC50 for displacement of [125I]human ghrelin from rat ghrelin receptor expressed in CHO cell membranes; format: organism-based; conditions: in vivo, 504 h; how it was run: as §6
Rattus norvegicus [28] = test: AUC (0 to 24 hrs) in Sprague-Dawley rat model of high-fat diet-induced obesity at 10 mg/kg, po BID for 3 weeks; format: ADME, organism-based; parameters: dose 10 mg/kg, time < 24 hr, route oral; conditions: in vivo; how it was run: as §5
[29] = Drug concentration in brain of Sprague-Dawley rat model of high-fat diet-induced obesity at 10 mg/kg, po BID for 3 weeks; format: ADME, organism-based; conditions: read-out: Drug uptake; how it was run: as §9
Rattus norvegicus [30] = test: Total clearance in Sprague-Dawley rat at 1 mg/kg, iv by LC/MS/MS method; format: ADME, organism-based; conditions: in vivo; how it was run: as §8
Rattus norvegicus [31] = test: Inhibition of daily weight gain in Sprague-Dawley rat model of high-fat diet-induced obesity at 30 mg/kg, po BID for14 days; format: functional, organism-based; how it was run: as §7

## COc1ccc(CNC(=O)c2cc(C3=C[C@@H]4CC[C@H](C3)N4C(C)=O)cnc2NCc2ccc3c(c2)OCO3)cc1Cl
[1]
  Efficacy: > 95%
[2]
  clearance: 180 mL/min/kg
[3]
  IC50: 100 nM
[4]
  IC50: 9.8 nM
[5]
  bioavailability: 7.2%
[6]
  Efficacy: > 95%
[7]
  IC50: 5.6 nM
[8]
  IC50: 32.8 nM
[9]
  Efficacy: > 95%
[10]
  IC50: 0.3 nM
Liver microsome
  Drug metabolism: 39 pmol/min/mg

## COc1ccc(CNC(=O)c2cc(C#CC(C)(C)NC(C)=O)cnc2NCc2ccc3c(c2)OCO3)cc1Cl
[11]
  concentration at 504 h: 5670 nM
[1]
  Efficacy: > 95%
[12]
  Ratio: 2.9
Rattus norvegicus [13]
  inhibition: inactive
[14]
  fraction unbound at 4 h, 10 µM: 0.01
[15]
  Ratio: 0.2
Rattus norvegicus [16]
  F: 46.4%
[17]
  Ratio: 58
Rattus norvegicus [18]
  inhibition: inactive
[19]
  Kp at 2 h: 0.07
[20]
  Ratio: 8.6
[21]
  AUC at 24 h: 74700 ng·h/mL
[22]
  Ratio: 286
[23]
  Ratio: 859
[3]
  IC50: 34 nM
[24]
  Ratio: 19
[4]
  IC50: 26 nM
[25]
  concentration at 504 h: 1890 nM
[26]
  concentration at 504 h: 370 nM
[6]
  Efficacy: > 95%
[7]
  IC50: 6.6 nM
[27]
  Ratio: 0.6
[8]
  IC50: 36.2 nM
[9]
  Efficacy: > 95%
Rattus norvegicus [28]
  AUC: 24901 ng·h/mL
[10]
  IC50: 3 nM
[29]
  concentration at 504 h: 132 nM
Rattus norvegicus [30]
  CL: 1.67 L/h/kg
Liver microsome
  Drug metabolism: 81 pmol/min/mg

## Cc1ccc(CNC(=O)c2cc(C#CC(C)(C)O)cnc2NCc2ccc3c(c2)OCO3)cc1C(F)F
[11]
  concentration at 504 h: 272 nM
[1]
  Efficacy: > 95%
[12]
  Ratio: 3.2
Rattus norvegicus [13]
  inhibition: inactive
[14]
  fraction unbound at 4 h, 10 µM: 0.01
[15]
  Ratio: 0.7
Rattus norvegicus [31]
  inhibition: Active
Rattus norvegicus [16]
  F: 23.8%
[17]
  Ratio: 203
Rattus norvegicus [18]
  inhibition: inactive
[19]
  Kp at 2 h: 0.21
[20]
  Ratio: 97
[21]
  AUC at 24 h: 3310 ng·h/mL
[22]
  Ratio: 324
[23]
  Ratio: 972
[3]
  IC50: 13 nM
[24]
  Ratio: 68
[4]
  IC50: 5.4 nM
[25]
  concentration at 504 h: 91 nM
[26]
  concentration at 504 h: 57 nM
[6]
  Efficacy: > 95%
[7]
  IC50: 0.28 nM
[27]
  Ratio: 2
[8]
  IC50: 11.6 nM
[9]
  Efficacy: > 95%
Rattus norvegicus [28]
  AUC: 1105 ng·h/mL
[10]
  IC50: 0.44 nM
[29]
  concentration at 504 h: 19 nM
Rattus norvegicus [30]
  CL: 0.74 L/h/kg
Liver microsome
  Drug metabolism: 103 pmol/min/mg
